Active and inactive are the calls of the source. No cut-off for these calls is given here.
What was measured:
Danio rerio [1] = species: Danio rerio; assay: Inhibition of BMPR1 in zebrafish assessed as penetrance of normal embryonic axis dorsalization at 10 uM treated at 2 to 4 hrs post-fertilization measured at 48 hrs; set-up: scale not given: the % may be the effect or the level left
Danio rerio [2] = species: Danio rerio; assay: Inhibition of BMPR1 in zebrafish assessed as penetrance of moderate embryonic axis dorsalization at 10 uM treated at 6 to 8 hrs post-fertilization measured at 48 hrs; set-up: scale not given: the % may be the effect or the level left
Method in brief: (§1)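 Compound added at the stated times and concentrations. Gross morphology scored visually at up to 48 h.p.f. for dorsalization of the embryonic axis.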

Danio rerio [3] = species: Danio rerio; assay: Inhibition of BMPR1 in zebrafish assessed as penetrance of normal embryonic axis dorsalization at 2 uM treated at 3 hrs post-fertilization measured at 48 hrs; set-up: scale not given: the % may be the effect or the level left
Mus musculus [4] = species: Mus musculus; assay: Inhibition of BMPR1-mediated Smad-1 phosphorylation in BMP7-stimulated mouse BMPR2 deficient PASMC at 4 uM treated 30 mins before BMP7 challenge measured after 30 mins by immunoblot analysis
Method in brief: (§2)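 PASMCs (wild-type or BMPR-II–deficient) were kept 24 h in RPMI with 0.5% FCS, preincubated 30 min with compound or vehicle, then stimulated 30 min with recombinant BMP (10 ng ml−1). Extracts in SDS-lysis buffer were immunoblotted for phospho-SMAD1/5/8, with total SMAD1 and α-tubulin as loading controls. Bands were quantitated by phosphorimager.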

Danio rerio [5] = species: Danio rerio; assay: Inhibition of BMPR1 in zebrafish assessed as severity of embryonic axis dorsalization at 2 uM treated at 3 hrs post-fertilization measured at 48 hrs; set-up: scale not given: the % may be the effect or the level left
Mus musculus [6] = species: Mus musculus; assay: Inhibition of ALK3-mediated Smad-5 phosphorylation in BMPR2 deficient mouse PASMC at 10 uM by immunoblot analysis
Method in brief: (§3)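 BMPR-II–deficient mouse PASMCs (RPMI, 10% FBS) transiently transfected with constitutively active ALK2, ALK3 or ALK6 cDNA, or plasmid-only control. Incubated with or without compound (10 µM). Extracts lysed in SDS buffer, run on SDS-PAGE and immunoblotted for phospho-SMAD1/5/8; quantitated by phosphorimager.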

Danio rerio [7] = species: Danio rerio; assay: Inhibition of BMPR1 in zebrafish assessed as penetrance of mild embryonic axis dorsalization at 10 uM treated continuously from 6 hrs post-fertilization measured at 48 hrs; set-up: scale not given: the % may be the effect or the level left; method in brief: as §1
Danio rerio [8] = species: Danio rerio; assay: Inhibition of BMPR1 in zebrafish assessed as penetrance of moderate embryonic axis dorsalization at 10 uM treated continuously from 2 hrs post-fertilization measured after 48 hrs; set-up: scale not given: the % may be the effect or the level left; method in brief: as §1
Mus musculus [9] = species: Mus musculus; assay: Inhibition of ALK3-mediated Smad-1 phosphorylation in BMPR2 deficient mouse PASMC at 10 uM by immunoblot analysis; method in brief: as §3
Mus musculus [10] = species: Mus musculus; assay: Inhibition of ALK2-mediated Id1 promoter activity in BMPR2 deficient mouse PASMC at 10 uM by immunoblot analysis
Method in brief: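 BMPR-II–deficient mouse PASMCs at 50% confluence co-transfected with Id1 promoter firefly luciferase (BRE-Luc, 0.3 µg), caALK2, caALK3 or caALK6 (0.6 µg), and pRL-TK Renilla (0.2 µg). Compound (4–10 µM) or vehicle added 1 h after transfection. Activity read as firefly/Renilla ratio by dual luciferase assay; n = 3, mean ± s.d.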

Mus musculus [11] = species: Mus musculus; assay: Inhibition of BMPR1-mediated Smad-8 phosphorylation in BMP6-stimulated mouse PASMC at 4 uM treated 30 mins before BMP6 challenge measured after 30 mins by immunoblot analysis
Method in brief: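 Wild-type mouse PASMCs were kept in RPMI with 0.5% FCS for 24 h. They were preincubated with compound or vehicle for 30 min, then stimulated for 30 min with recombinant BMP2, BMP4, BMP6 or BMP7 at 10 ng ml−1. Lysates in SDS buffer were immunoblotted with anti-phospho-SMAD1/5/8. Total SMAD1 and α-tubulin served as loading controls, and bands were quantified by phosphorimager.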

Mus musculus [12] = species: Mus musculus; assay: Inhibition of BMPR1-mediated Smad-1 phosphorylation in BMP4-stimulated mouse PASMC at 4 uM treated 30 mins before BMP4 challenge measured after 30 mins by immunoblot analysis; method in brief: as §2
[13] = Inhibition of Sprague-Dawley rat AMPK assessed as inhibition of [33P]ATP utilization after 30 mins by scintillation counting
Danio rerio [14] = species: Danio rerio; assay: Inhibition of BMPR1-mediated osteoblast differentiation in zebrafish assessed as decrease in alkaline phosphatase level at 1 to 4 uM treated at 24 hrs post-fertilization measured on day 10 post-fertilization
Mus musculus [15] = species: Mus musculus; assay: Inhibition of ALK2-mediated Smad-1 phosphorylation in BMPR2 deficient mouse PASMC at 10 uM by immunoblot analysis; method in brief: as §3
Mus musculus [16] = assay: Inhibition of iron-dextran conjugate-induced Smad-5 phosphorylation in C57BL/6 mouse at 23 ug/g, iv after 1 hr; assay type: functional, organism-based
Danio rerio [17] = species: Danio rerio; assay: Inhibition of BMPR1 in zebrafish assessed as embryonic axis dorsalization at 20 uM treated at 2 hrs post-fertilization measured after 36 hrs in presence of 1 ng chordin morpholino
Method in brief: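 Wild-type zebrafish embryos injected with 1 ng chordin morpholino, then exposed to vehicle or compound (20 µM) at 2 h.p.f. Photographed at 36 h.p.f. to score the intermediate cell mass and ventral tail fin structures.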

Mus musculus [18] = species: Mus musculus; assay: Inhibition of BMPR1-mediated MAPK p38 phosphorylation in BMP4-stimulated mouse PASMC at 100 to 200 ng/ml treated 30 mins before BMP4 challenge measured after 30 mins by immunoblot analysis
Method in brief: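 Mouse PASMCs were serum-reduced 24 h in 0.5% FCS RPMI, pretreated 30 min with noggin or vehicle, then given BMP4 for 30 min. Lysates in SDS buffer were immunoblotted for phospho-SMAD1/5/8 and phospho-MAPK p38, and signals were quantitated by phosphorimager.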

Danio rerio [19] = species: Danio rerio; assay: Inhibition of BMPR1 in zebrafish assessed as penetrance of mild embryonic axis dorsalization at 2 uM treated at 3 hrs post-fertilization measured at 48 hrs; set-up: scale not given: the % may be the effect or the level left; method in brief: as §1
Danio rerio [20] = species: Danio rerio; assay: Toxicity in zebrafish assessed as survivability at 10 uM treated at 3 hrs post-fertilization measured at 48 hrs; assay type: organism-based; conditions: in vivo
Danio rerio [21] = species: Danio rerio; assay: Inhibition of BMPR1 in zebrafish assessed as penetrance of normal embryonic axis dorsalization at 10 uM treated at 3 hrs post-fertilization measured at 48 hrs; set-up: scale not given: the % may be the effect or the level left
Danio rerio [22] = species: Danio rerio; assay: Inhibition of BMPR1 in zebrafish assessed as penetrance of normal embryonic axis dorsalization at 10 uM treated continuously from 8 hrs post-fertilization measured at 48 hrs; set-up: scale not given: the % may be the effect or the level left
Danio rerio [23] = species: Danio rerio; assay: Inhibition of BMPR1 in zebrafish assessed as severity of embryonic axis dorsalization at 5 uM treated at 3 hrs post-fertilization measured at 48 hrs; set-up: scale not given: the % may be the effect or the level left
Mus musculus [24] = species: Mus musculus; assay: Inhibition of ALK3-mediated Smad-8 phosphorylation in BMPR2 deficient mouse PASMC at 10 uM by immunoblot analysis; method in brief: as §3
Mus musculus [25] = assay: Inhibition of iron-dextran conjugate-induced Smad-8 phosphorylation in C57BL/6 mouse at 23 ug/g, iv after 1 hr; assay type: functional, organism-based
HepG2 = assay: Inhibition of hepcidin mRNA expression in human HepG2 cells at 10 uM […] by qRT-PCR analysis relative to control; assay type: functional
Mus musculus [26] = species: Mus musculus; assay: Inhibition of BMPR1-mediated Smad-1 phosphorylation in BMP6-stimulated mouse BMPR2 deficient PASMC at 4 uM treated 30 mins before BMP6 challenge measured after 30 mins by immunoblot analysis; method in brief: as §2
Mus musculus [27] = species: Mus musculus; assay: Inhibition of ALK6-mediated Smad-1 phosphorylation in BMPR2 deficient mouse PASMC at 10 uM by immunoblot analysis; method in brief: as §3

c1cc(-c2cnn3cc(-c4ccc(OCCN5CCCCC5)cc4)cnc23)ccn1 [DORSOMORPHIN]
Activity (Danio rerio [1]): 0% | Activity (Danio rerio [2]): 5% | Activity (Danio rerio [3]): 100% | inhibition (Mus musculus [4]): Active | Activity (Danio rerio [5]): 0% | inhibition (Mus musculus [6]): Active | Activity (Danio rerio [7]): 22% | Activity (Danio rerio [8]): 0% | inhibition (Mus musculus [9]): Active | inhibition (Mus musculus [10]): Dose-dependent effect | inhibition (Mus musculus [11]): Active | inhibition (Mus musculus [12]): Active | Ki [13]: 10 µM | inhibition (Danio rerio [14]): Active | inhibition (Mus musculus [15]): Active | inhibition (Mus musculus [16]): Active | inhibition (Danio rerio [17]): Active | inhibition (Mus musculus [18]): Active | Activity (Danio rerio [19]): 0% | Activity (Danio rerio [20]): Non-toxic | Activity (Danio rerio [21]): 0% | Activity (Danio rerio [22]): 15% | Activity (Danio rerio [23]): 19% | inhibition (Mus musculus [24]): Active | inhibition (Mus musculus [25]): Active | fold change (FC) (HepG2): 50 | inhibition (Mus musculus [26]): Active | inhibition (Mus musculus [27]): Active

Source: ChEMBL document CHEMBL1212693, “Dorsomorphin inhibits BMP signals required for embryogenesis and iron metabolism” (Nat Chem Biol, 2008)
